ChEMBL document CHEMBL4382192, “Discovery of a potent dual ALK and EGFR T790M inhibitor” (Eur J Med Chem, 2017)

Assays:
[1] = target: Tyrosine-protein kinase HCK (Homo sapiens) (UniProt P08631); assay: Binding affinity to wild-type human full length HCK (M22 to P526 residues) expressed in bacterial expression system assessed as residual binding level at 1 uM by Kinomescan method relative to control
Outline: (§1)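 Single-point kinome-wide KINOMEscan binding panel, test compound at 1 μM, run by the provider's standard protocol.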

[2] = target: Misshapen-like kinase 1 (Homo sapiens) (UniProt Q8N4C8); assay: Binding affinity to wild-type human partial length MINK (M1 to K312 residues) expressed in mammalian expression system assessed as residual binding level at 1 uM by Kinomescan method relative to control
[3] = tested on: Mast/stem cell growth factor receptor Kit (Homo sapiens), P10721 [D816V]; assay: Binding affinity to human partial length KIT D816V mutant (I571 to D952 residues) expressed in bacterial expression system assessed as residual binding level at 1 uM by Kinomescan method relative to control
Outline: (§2)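 Kinome-wide selectivity panel run by the KINOMEscan method, with the test compound at a single concentration of 1 μM. Wild-type and mutant kinases were profiled in the same screen.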

[4] = target: MAP/microtubule affinity-regulating kinase 4 (Homo sapiens) (UniProt Q96L34); assay: Binding affinity to wild-type human partial length MARK4 (K29 to G340 residues) expressed in bacterial expression system assessed as residual binding level at 1 uM by Kinomescan method relative to control
[5] = target: Ribosomal protein S6 kinase alpha-4 (Homo sapiens) (UniProt O75676); assay: Binding affinity to wild-type human partial length N-terminal RPS6KA4 kinase domain 1 expressed in bacterial expression system assessed as residual binding level at 1 uM by Kinomescan method relative to control
[6] = target: Serine/threonine-protein kinase Nek6 (Homo sapiens) (UniProt Q9HC98); assay: Binding affinity to wild-type human full length NEK6 (M8 to T313 residues) expressed in bacterial expression system assessed as residual binding level at 1 uM by Kinomescan method relative to control; outline: as §1
[7] = target: Cyclin-dependent kinase 2 homolog (Plasmodium falciparum (isolate 3D7)) (UniProt P61075); assay: Binding affinity to wild-type Plasmodium falciparum full length PK5 (M1 to N288 residues) expressed in mammalian expression system assessed as residual binding level at 1 uM by Kinomescan method relative to control; outline: as §2
[8] = target: Phosphatidylinositol 4-phosphate 5-kinase type-1 gamma (Homo sapiens) (UniProt O60331); assay: Binding affinity to wild-type human partial length PIP5K1C (M1 to T668 residues) expressed in mammalian expression system assessed as residual binding level at 1 uM by Kinomescan method relative to control
[9] = target: Megakaryocyte-associated tyrosine-protein kinase (Homo sapiens) (UniProt P42679); assay: Binding affinity to wild-type human full length CTK (M43 to P508 residues) expressed in mammalian expression system assessed as residual binding level at 1 uM by Kinomescan method relative to control
[10] = target: Activin receptor type-1-like (Homo sapiens) (UniProt P37023); assay: Binding affinity to wild-type human ACVRL1 (L164 to Q503 residues) expressed in bacterial expression system assessed as residual binding level at 1 uM by Kinomescan method relative to control
[11] = target: Mitogen-activated protein kinase 8 (Homo sapiens) (UniProt P45983); assay: Binding affinity to wild-type human full length JNK1 (M1 to Q384 residues) expressed in mammalian expression system assessed as residual binding level at 1 uM by Kinomescan method relative to control; outline: as §1
[12] = target: Calcium/calmodulin-dependent protein kinase type 1D (Homo sapiens) (UniProt Q8IU85); assay: Binding affinity to wild-type human partial length CAMK1D (M1 to K299 residues) expressed in bacterial expression system assessed as residual binding level at 1 uM by Kinomescan method relative to control
[13] = target: Serine/threonine-protein kinase MRCK gamma (Homo sapiens) (UniProt Q6DT37); assay: Binding affinity to wild-type human partial length DMPK2 (S46 to S408 residues) expressed in bacterial expression system assessed as residual binding level at 1 uM by Kinomescan method relative to control
[14] = target: Receptor-interacting serine/threonine-protein kinase 1 (Homo sapiens) (UniProt Q13546); assay: Binding affinity to wild-type human partial length RIPK1 (M1 to K305 residues) expressed in bacterial expression system assessed as residual binding level at 1 uM by Kinomescan method relative to control
[15] = target: Serine/threonine-protein kinase PAK 5 (Homo sapiens) (UniProt Q9P286); assay: Binding affinity to wild-type human partial length PAK7 (Y400 to H719 residues) expressed in bacterial expression system assessed as residual binding level at 1 uM by Kinomescan method relative to control
[16] = target: Hepatocyte growth factor receptor (Homo sapiens) (UniProt P08581); assay: Binding affinity to wild-type human partial length MET (D1010 to S1367 residues) expressed in bacterial expression system assessed as residual binding level at 1 uM by Kinomescan method relative to control
[17] = target: Mitogen-activated protein kinase 13 (Homo sapiens) (UniProt O15264); assay: Binding affinity to wild-type human full length p38-delta (M1 to L365 residues) expressed in bacterial expression system assessed as residual binding level at 1 uM by Kinomescan method relative to control
[18] = target: Mitogen-activated protein kinase 9 (Homo sapiens) (UniProt P45984); assay: Binding affinity to wild-type human full length JNK2 (M1 to Q382 residues) expressed in mammalian expression system assessed as residual binding level at 1 uM by Kinomescan method relative to control; outline: as §1
[19] = target: Dual specificity tyrosine-phosphorylation-regulated kinase 2 (Homo sapiens) (UniProt Q92630); assay: Binding affinity to wild-type human full length DYRK2 (M1 to S528 residues) expressed in mammalian expression system assessed as residual binding level at 1 uM by Kinomescan method relative to control
[20] = target: Serine/threonine-protein kinase pim-3 (Homo sapiens) (UniProt Q86V86); assay: Binding affinity to wild-type human partial length PIM3 (G16 to A317 residues) expressed in bacterial expression system assessed as residual binding level at 1 uM by Kinomescan method relative to control
[21] = target: Mitogen-activated protein kinase kinase kinase 20 (Homo sapiens) (UniProt Q9NYL2); assay: Binding affinity to wild-type human partial length ZAK (M1 to L331 residues) expressed in bacterial expression system assessed as residual binding level at 1 uM by Kinomescan method relative to control
[22] = target: Serine/threonine-protein kinase DCLK1 (Homo sapiens) (UniProt O15075); assay: Binding affinity to wild-type human partial length DCAMKL1 (L270 to A662 residues) expressed in mammalian expression system assessed as residual binding level at 1 uM by Kinomescan method relative to control
[23] = target: Phosphatidylinositol 4,5-bisphosphate 3-kinase catalytic subunit delta isoform (Homo sapiens) (UniProt O00329); assay: Binding affinity to wild-type human partial length PIK3CD (R108 to Q1044 residues) expressed in mammalian expression system assessed as residual binding level at 1 uM by Kinomescan method relative to control
[24] = target: Ephrin type-B receptor 4 (Homo sapiens) (UniProt P54760); assay: Binding affinity to wild-type human partial length EPHB4 (H585 to G892 residues) expressed in bacterial expression system assessed as residual binding level at 1 uM by Kinomescan method relative to control

Sequence of Serine/threonine-protein kinase MRCK gamma (Homo sapiens) (Q6DT37 whole entry, the tested form may be a part): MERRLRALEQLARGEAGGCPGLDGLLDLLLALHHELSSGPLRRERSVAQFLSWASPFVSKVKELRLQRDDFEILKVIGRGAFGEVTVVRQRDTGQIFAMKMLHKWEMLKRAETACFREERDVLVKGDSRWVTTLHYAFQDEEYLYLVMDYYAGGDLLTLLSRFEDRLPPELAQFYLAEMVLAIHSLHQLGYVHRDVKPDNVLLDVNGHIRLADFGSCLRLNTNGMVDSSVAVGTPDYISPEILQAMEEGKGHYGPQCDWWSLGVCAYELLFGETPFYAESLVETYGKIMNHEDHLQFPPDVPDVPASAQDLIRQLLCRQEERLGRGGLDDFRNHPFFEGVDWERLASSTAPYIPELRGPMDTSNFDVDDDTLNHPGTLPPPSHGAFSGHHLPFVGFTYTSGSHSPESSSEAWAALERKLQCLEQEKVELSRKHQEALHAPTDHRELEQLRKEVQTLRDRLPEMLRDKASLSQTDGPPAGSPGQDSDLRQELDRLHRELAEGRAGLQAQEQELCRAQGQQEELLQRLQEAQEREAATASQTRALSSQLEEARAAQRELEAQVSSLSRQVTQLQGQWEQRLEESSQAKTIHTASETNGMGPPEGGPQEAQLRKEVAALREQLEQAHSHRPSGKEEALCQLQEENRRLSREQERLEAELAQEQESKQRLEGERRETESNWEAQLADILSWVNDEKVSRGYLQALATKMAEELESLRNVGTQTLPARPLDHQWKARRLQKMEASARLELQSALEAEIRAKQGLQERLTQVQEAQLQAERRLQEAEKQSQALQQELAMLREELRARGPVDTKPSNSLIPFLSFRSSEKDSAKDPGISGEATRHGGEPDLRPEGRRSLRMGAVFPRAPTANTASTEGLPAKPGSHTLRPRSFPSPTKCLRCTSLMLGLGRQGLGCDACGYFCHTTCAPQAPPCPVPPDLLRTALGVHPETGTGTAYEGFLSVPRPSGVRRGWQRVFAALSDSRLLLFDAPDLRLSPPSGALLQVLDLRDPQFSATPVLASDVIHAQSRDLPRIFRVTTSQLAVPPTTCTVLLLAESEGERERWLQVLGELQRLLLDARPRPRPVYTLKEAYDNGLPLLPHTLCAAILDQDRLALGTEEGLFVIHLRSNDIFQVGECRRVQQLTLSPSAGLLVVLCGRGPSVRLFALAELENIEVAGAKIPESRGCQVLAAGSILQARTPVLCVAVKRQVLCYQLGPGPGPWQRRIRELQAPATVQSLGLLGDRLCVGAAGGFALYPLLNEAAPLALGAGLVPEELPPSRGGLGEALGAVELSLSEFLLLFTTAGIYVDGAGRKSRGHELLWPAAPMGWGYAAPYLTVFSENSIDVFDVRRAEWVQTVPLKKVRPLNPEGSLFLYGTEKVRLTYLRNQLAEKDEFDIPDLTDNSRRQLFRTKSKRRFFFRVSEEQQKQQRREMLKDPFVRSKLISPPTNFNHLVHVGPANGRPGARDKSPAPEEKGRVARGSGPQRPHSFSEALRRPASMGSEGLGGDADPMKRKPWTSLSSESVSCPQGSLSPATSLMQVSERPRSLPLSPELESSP
Sequence of Cyclin-dependent kinase 2 homolog (Plasmodium falciparum (isolate 3D7)) (P61075 whole entry, the tested form may be a part): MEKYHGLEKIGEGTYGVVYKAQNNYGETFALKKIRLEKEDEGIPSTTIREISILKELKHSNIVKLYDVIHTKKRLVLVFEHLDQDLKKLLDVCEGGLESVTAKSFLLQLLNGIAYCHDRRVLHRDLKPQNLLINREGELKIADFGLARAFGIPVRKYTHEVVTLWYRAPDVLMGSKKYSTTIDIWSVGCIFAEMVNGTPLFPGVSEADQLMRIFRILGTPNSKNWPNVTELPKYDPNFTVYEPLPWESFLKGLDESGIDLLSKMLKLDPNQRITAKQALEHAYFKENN
Sequence of Calcium/calmodulin-dependent protein kinase type 1D (Homo sapiens) (Q8IU85 whole entry, looked up, the tested form may be a part): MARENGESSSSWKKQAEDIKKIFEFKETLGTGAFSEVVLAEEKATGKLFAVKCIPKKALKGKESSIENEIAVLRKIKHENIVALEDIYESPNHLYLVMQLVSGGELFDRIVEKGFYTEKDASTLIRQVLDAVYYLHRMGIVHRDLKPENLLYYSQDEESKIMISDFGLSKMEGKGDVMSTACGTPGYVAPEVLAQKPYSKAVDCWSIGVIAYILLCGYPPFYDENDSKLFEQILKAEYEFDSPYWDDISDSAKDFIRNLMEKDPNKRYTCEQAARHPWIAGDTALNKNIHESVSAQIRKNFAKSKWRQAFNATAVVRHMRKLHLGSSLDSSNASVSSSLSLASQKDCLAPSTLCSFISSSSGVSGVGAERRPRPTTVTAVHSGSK
Sequence of Mitogen-activated protein kinase 8 (Homo sapiens) (P45983 whole entry, the tested form may be a part): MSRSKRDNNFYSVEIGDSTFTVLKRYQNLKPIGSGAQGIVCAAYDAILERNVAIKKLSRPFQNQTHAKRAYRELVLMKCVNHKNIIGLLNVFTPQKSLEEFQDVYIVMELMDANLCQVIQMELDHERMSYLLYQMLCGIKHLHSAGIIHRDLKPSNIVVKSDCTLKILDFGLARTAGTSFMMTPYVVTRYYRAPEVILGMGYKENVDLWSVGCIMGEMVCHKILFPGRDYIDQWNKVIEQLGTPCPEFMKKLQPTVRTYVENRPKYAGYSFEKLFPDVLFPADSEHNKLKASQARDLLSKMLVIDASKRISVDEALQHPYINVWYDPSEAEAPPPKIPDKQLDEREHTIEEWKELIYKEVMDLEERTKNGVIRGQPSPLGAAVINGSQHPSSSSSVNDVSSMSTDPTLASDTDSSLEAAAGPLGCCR
Sequence of Mitogen-activated protein kinase 9 (Homo sapiens) (P45984 whole entry, looked up, the tested form may be a part): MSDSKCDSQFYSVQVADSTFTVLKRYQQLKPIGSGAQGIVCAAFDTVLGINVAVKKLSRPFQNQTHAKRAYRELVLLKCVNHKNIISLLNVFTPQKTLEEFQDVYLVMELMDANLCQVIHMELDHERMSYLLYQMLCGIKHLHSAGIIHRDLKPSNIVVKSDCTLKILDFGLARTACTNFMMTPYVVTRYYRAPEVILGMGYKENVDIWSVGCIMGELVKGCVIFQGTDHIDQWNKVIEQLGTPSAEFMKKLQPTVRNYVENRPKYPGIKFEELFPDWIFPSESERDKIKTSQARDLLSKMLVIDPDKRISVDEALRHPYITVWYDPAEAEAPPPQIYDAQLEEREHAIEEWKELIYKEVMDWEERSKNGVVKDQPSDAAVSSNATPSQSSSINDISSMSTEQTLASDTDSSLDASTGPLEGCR
Sequence of Phosphatidylinositol 4,5-bisphosphate 3-kinase catalytic subunit delta isoform (Homo sapiens) (O00329 whole entry, the tested form may be a part, canonical isoform): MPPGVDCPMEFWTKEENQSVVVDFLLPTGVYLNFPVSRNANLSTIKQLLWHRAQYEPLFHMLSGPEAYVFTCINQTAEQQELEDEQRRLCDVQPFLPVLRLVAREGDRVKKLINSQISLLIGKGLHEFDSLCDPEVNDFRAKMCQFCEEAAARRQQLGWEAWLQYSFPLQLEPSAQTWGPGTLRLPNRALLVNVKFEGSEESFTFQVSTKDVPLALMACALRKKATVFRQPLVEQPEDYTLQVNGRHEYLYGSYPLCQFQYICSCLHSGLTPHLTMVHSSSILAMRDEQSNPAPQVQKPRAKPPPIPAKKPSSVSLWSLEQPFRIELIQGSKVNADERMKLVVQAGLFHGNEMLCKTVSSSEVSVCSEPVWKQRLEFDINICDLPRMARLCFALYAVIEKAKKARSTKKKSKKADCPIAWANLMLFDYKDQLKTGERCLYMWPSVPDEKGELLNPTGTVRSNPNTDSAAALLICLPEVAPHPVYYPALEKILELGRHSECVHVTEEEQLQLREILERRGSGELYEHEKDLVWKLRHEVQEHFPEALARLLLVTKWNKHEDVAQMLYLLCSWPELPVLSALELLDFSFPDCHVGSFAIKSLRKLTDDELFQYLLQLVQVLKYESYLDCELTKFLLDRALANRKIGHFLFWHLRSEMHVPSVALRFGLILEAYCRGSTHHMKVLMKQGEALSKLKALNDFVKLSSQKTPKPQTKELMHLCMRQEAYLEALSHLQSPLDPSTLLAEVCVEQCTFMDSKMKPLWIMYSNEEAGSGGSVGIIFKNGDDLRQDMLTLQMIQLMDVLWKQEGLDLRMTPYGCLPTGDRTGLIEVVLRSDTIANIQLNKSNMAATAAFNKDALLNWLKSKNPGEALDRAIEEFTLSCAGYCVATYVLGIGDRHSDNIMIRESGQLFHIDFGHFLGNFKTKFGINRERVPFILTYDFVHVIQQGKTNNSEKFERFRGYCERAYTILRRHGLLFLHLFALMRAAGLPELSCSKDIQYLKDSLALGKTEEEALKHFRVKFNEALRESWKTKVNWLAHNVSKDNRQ
Sequence of Mitogen-activated protein kinase 13 (Homo sapiens) (O15264 whole entry, the tested form may be a part): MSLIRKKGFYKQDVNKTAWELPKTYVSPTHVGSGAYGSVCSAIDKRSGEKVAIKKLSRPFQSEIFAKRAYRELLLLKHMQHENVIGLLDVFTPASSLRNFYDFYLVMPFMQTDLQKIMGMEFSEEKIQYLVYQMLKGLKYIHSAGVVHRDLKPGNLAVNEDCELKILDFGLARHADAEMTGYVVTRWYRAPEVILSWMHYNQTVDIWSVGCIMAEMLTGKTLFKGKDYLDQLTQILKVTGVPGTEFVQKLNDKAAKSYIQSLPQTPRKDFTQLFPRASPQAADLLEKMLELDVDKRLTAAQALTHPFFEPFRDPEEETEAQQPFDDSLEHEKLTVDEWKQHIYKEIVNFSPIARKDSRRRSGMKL
Sequence of Activin receptor type-1-like (Homo sapiens) (P37023 whole entry, the tested form may be a part): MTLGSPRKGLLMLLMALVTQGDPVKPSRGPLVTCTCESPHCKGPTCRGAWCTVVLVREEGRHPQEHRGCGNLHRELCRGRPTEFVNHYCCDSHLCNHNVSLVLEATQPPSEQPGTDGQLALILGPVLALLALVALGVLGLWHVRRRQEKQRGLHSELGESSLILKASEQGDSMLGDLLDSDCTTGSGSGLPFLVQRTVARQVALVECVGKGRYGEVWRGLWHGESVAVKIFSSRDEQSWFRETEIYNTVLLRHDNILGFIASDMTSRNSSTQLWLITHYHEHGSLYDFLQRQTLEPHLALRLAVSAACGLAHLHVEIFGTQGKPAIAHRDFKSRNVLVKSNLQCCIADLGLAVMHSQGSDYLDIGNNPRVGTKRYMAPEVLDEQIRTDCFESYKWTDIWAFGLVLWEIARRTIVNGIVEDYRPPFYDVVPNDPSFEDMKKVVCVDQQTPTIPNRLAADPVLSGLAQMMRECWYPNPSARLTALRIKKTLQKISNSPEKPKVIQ

Compound `C=CC(=O)Nc1cc(Nc2ncc(Cl)c(Nc3ccccc3S(=O)(=O)C(C)C)n2)c(OC)cc1N(C)CCN(C)C` has an Activity [1] of 49%, an Activity [2] of 34% and an Activity [3] of 26%. For the same compound, the Activity [4] was 6%, the Activity [5] was 99% and the Activity [6] was 80%. The Activity [7] was 91%, the Activity [8] was 98% and the Activity [9] was 98%. It also gave an Activity [10] of 30%, an Activity [11] of 59% and an Activity [12] of 9.9%. For the same compound, the Activity [13] was 91%, the Activity [14] was 82% and the Activity [15] was 79%. It also gave an Activity [16] of 30%, an Activity [17] of 100% and an Activity [18] of 68%. For the same compound, the Activity [19] was 100%, the Activity [20] was 96% and the Activity [21] was 86%. For the same compound, the Activity [22] was 14%, the Activity [23] was 75% and the Activity [24] was 76%.
